# Paper PMC5766324 (Pain, 2015)
# Where a SMILES comes first, the peptide text is derived from it. The star is where a group is joined. Myristoyl = CCCCCCCCCCCCCC(=O)*
# Assays:
# Rotarod performance test = format: in vivo, rat; settings: 20 μg/5 μL i.t.; cutoff 180 seconds; n = 5 to 6
# [1] = system: Ca2+ currents in sensory neurons; settings: cited from earlier work
# [2] = cited from earlier work
# CRMP2 phosphorylation = experiment: Western blot of phospho-CRMP2 in peptide-treated DRG; format: cell-based, rat; settings: 20 μM peptide, 2 hours, n = 3–6 wells
# CRMP2 = CRMP2 (Homo sapiens, UniProt Q16555); experiment: CRMP2 oligomerization, glutaraldehyde cross-linking and silver-stained SDS-PAGE; format: biochemical; settings: 20 μM peptide, 1 mM glutaraldehyde; n = 3
# Outline: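 Bacterially expressed recombinant CRMP2, purified by affinity, anion-exchange and size-exclusion chromatography. About 4.6 μM CRMP2 was preincubated in 100 mM HEPES pH 7.3, 50 mM NaCl, with or without 20 μM peptide, for 15 min at room temperature. Glutaraldehyde (0.1, 1 or 10 mM) was added for 30 min. The reaction was stopped with loading dye and heat, and oligomers were resolved by SDS-PAGE with silver staining.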
# CaV2.2 = experiment: Immunocytochemistry, confocal colocalization of CaV2.2 and CRMP2 in DRG; format: cell-based, rat; settings: 20 μM peptide
# Outline: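 DRG cultures were grown on poly-D-lysine coverslips in DMEM/F12 with 10% FBS, 5-FDU and uridine at 37°C, 5% CO2. Cells were exposed to vehicle or 20 μM peptide for 5 min, 20 min, 2 h or 48 h, then fixed (4% paraformaldehyde/4% sucrose, 20 min), permeabilized (0.1% Triton X-100) and blocked (3% BSA). Anti-CaV2.2 and anti-CRMP2 were applied overnight at 4°C. Confocal images were background-subtracted, and Pearson and Manders coefficients were computed from raw data.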
# [3] = system: Ca2+ currents in sensory neurons; experiment: Whole-cell voltage clamp, Ca2+ currents in sensory neurons; format: cell-based, rat
# [4] = system: small-diameter DRG neurons; experiment: Current clamp, excitability of small-diameter DRG neurons; format: cell-based, rat; settings: step of depolarizing current; n = 4 to 6 cells; P < 0.001
# Outline: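 Whole-cell current clamp of acutely dissociated small-diameter DRG neurons at ~23°C. Pipette solution (mM): 140 KCl, 10 NaCl, 1 MgCl2, 1 EGTA, 10 HEPES pH 7.2, 1 ATP-Mg. Cells were held at resting potential (−40 to −62 mV). A 1-s depolarizing current step was set to evoke 6–10 APs under control, and APs were counted before and after adding peptide to the bath. Signals were filtered at 5 kHz and […].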
# [5] = Carrageenan-induced thermal hypersensitivity; format: in vivo, rat; settings: 20 μg/5 μL i.t., 3 hours after carrageenan; tat-CBD3 at 90, 120, 210, 240, 300 minutes; myr-tat-CBD3 at 15, 60, 90, 120, 180 minutes; n = 5–6
# [6] = Paw incision model of postoperative pain; format: in vivo, rat
# Outline: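 Male Sprague-Dawley rats received a plantar incision of the left hind paw under isoflurane. After 24 h of recovery, peptide or vehicle was given spinally. Thermal withdrawal latency (lift or lick; 30-s cutoff) and tactile withdrawal thresholds were measured every 15 min for the first hour, then every 30 min for 4 h.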
# [7] = system: Na+ currents, catecholamine A differentiated cell line; settings: chronic application, 20 μM overnight; n = 5 to 8 cells
# [8] = i.c.v. dosing; previous studies; cited from earlier work
# [9] = molecular target: N-type voltage-gated calcium channel (CaV2.2) (rat (endogenous in spinal cord)) (UniProt Q02294); experiment: pull-down
# Chain of N-type voltage-gated calcium channel (CaV2.2) (rat (endogenous in spinal cord)) (Q02294 whole entry): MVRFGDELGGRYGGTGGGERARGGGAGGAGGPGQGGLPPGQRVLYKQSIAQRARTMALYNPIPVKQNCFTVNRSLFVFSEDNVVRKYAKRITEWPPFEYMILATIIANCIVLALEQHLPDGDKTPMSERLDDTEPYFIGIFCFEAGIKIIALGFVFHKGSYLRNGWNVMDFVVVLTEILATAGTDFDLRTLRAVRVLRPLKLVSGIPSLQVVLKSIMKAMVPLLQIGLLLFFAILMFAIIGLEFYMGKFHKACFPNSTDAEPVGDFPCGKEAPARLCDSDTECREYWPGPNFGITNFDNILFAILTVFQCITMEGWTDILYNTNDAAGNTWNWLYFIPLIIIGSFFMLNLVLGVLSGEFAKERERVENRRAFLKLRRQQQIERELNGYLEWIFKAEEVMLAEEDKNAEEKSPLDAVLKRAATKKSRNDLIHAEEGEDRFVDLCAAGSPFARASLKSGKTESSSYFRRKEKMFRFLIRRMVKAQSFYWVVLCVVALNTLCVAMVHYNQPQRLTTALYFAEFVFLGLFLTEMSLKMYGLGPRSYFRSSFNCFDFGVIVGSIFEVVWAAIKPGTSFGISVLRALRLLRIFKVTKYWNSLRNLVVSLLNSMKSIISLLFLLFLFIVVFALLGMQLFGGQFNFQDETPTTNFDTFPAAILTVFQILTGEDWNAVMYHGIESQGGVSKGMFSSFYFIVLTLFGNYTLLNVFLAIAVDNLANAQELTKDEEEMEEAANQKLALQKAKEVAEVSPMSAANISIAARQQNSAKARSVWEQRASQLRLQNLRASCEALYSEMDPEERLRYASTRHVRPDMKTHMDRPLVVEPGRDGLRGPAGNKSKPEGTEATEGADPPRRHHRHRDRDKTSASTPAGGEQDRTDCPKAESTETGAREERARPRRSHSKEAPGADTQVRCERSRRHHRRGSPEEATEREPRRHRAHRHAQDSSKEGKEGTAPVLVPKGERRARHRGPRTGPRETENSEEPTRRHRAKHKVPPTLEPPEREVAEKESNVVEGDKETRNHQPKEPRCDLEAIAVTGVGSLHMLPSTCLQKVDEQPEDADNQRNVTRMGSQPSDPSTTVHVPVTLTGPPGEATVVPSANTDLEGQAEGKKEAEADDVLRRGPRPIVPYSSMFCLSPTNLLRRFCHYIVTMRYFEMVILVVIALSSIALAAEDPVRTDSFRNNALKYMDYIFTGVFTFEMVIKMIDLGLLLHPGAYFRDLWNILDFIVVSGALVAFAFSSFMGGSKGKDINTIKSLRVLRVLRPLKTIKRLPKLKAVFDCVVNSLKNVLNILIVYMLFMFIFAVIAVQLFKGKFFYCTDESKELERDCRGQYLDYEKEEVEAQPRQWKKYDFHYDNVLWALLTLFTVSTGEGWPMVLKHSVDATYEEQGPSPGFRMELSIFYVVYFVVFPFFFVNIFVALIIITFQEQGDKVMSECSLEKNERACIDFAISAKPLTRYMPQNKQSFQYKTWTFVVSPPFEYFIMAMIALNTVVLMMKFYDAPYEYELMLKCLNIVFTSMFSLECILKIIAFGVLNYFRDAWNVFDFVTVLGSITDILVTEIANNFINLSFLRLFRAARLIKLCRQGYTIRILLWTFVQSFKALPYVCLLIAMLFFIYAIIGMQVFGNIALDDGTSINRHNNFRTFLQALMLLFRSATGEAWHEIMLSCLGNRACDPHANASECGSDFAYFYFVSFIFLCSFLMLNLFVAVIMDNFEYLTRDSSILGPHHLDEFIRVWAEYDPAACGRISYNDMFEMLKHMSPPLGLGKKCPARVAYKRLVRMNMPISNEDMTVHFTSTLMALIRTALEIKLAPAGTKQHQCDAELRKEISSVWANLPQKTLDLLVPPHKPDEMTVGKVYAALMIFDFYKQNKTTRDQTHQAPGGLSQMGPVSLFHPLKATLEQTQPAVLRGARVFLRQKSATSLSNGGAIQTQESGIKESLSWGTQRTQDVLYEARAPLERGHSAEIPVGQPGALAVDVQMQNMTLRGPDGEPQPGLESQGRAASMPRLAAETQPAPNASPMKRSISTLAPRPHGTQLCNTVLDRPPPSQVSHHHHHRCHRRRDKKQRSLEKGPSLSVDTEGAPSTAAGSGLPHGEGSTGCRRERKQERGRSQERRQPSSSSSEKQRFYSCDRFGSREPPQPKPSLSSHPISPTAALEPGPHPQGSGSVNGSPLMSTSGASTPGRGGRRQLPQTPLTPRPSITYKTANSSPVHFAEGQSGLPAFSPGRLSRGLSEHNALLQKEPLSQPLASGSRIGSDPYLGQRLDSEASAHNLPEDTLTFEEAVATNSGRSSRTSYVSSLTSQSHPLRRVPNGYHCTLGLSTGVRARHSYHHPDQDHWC
compound,measurement,setting,value
CC(C)C[C@H](NC(=O)CNC(=O)[C@H](CCCNC(=N)N)NC(=O)[C@@H]1CCCN1C(=O)[C@@H](NC(=O)CNC(=O)[C@H](CCCNC(=N)N)NC(=O)[C@H](CC(C)C)NC(=O)[C@H](CCC(=O)O)NC(=O)[C@H](C)NC(=O)[C@H](CC(C)C)NC(=O)[C@H](CCCNC(=N)N)NC(=O)[C@H](CO)NC(=O)[C@H](CCCNC(=N)N)NC(=O)[C@H](C)NC(=O)[C@H](CCCNC(=N)N)NC(=O)[C@H](CCCNC(=N)N)NC(=O)[C@H](CCCNC(=N)N)NC(=O)[C@H](CCC(N)=O)NC(=O)[C@H](CCCNC(=N)N)NC(=O)[C@H](CCCNC(=N)N)NC(=O)[C@H](CCCCN)NC(=O)[C@H](CCCCN)NC(=O)[C@H](CCCNC(=N)N)NC(=O)CNC(=O)[C@@H](N)Cc1ccc(O)cc1)C(C)C)C(=O)O [tat-CBD3] (H-YGRKKRRQRRRARSRLAELRGVPRGL-OH),average time on rotarod over the course of 300 minutes,Rotarod performance test,180 ± 0 s
NCC1(CC(=O)O)CCCCC1 [gabapentin],block of CaV2.2 currents after acute treatments,[1],ineffective in blocking currents
same,"peak effect, reversal of hypersensitivity","[2]; intrathecal, von Frey on incised paw, 60 minutes after injection",~ 19%
CCCCCCCCCCCCCC(=O)NCC(=O)N[C@@H](Cc1ccc(O)cc1)C(=O)NCC(=O)N[C@@H](CCCNC(=N)N)C(=O)N[C@@H](CCCCN)C(=O)N[C@@H](CCCCN)C(=O)N[C@@H](CCCNC(=N)N)C(=O)N[C@@H](CCCNC(=N)N)C(=O)N[C@@H](CCC(N)=O)C(=O)N[C@@H](CCCNC(=N)N)C(=O)N[C@@H](CCCNC(=N)N)C(=O)N[C@@H](CCCNC(=N)N)C(=O)N[C@@H](C)C(=O)N[C@@H](CCCNC(=N)N)C(=O)N[C@@H](CO)C(=O)N[C@@H](CCCNC(=N)N)C(=O)N[C@@H](CC(C)C)C(=O)N[C@@H](C)C(=O)N[C@@H](CCC(=O)O)C(=O)N[C@@H](CC(C)C)C(=O)N[C@@H](CCCNC(=N)N)C(=O)NCC(=O)N[C@H](C(=O)N1CCC[C@H]1C(=O)N[C@@H](CCCNC(=N)N)C(=O)NCC(=O)N[C@@H](CC(C)C)C(=O)O)C(C)C [myr-tat-CBD3] (Myristoyl-GYGRKKRRQRRRARSRLAELRGVPRGL-OH; C-terminus assumed),"expression of phosphorylated CRMP2 at sites 522, 509/514, 555",CRMP2 phosphorylation,no changes
same,extent of CRMP2 dimer or tetramer,CRMP2,does not alter
same,"Manders overlap coefficient (MOC), CaV2.2 with CRMP2",CaV2.2,0.65
same,"Pearson correlation coefficient (PCC), CaV2.2 with CRMP2",CaV2.2,0.60
same,"effect on Ca2+ currents, acute application","[3]; acute application (5–30 minutes), data not shown",unable to inhibit currents
same,inhibition of Ca2+ currents,"[3]; chronic application (~24 hours), 20 μM overnight, n = 14 to 16 cells",~ 40%
same,activation of Ca2+ currents,"[3]; chronic application, 20 μM, Boltzmann fits",no changes
same,number of action potentials (APs),[4],significantly decreased
same,carrageenan-induced thermal hypersensitivity vs vehicle,[5],significantly attenuated
same,time for which maintenance of thermal and tactile hypersensitivity was blocked,"[6]; 20 μg/5 μL i.t., 24 hours after incision, n = 5",at least 4 hours
same,withdrawal threshold (tactile),"[6]; at 5 hours after i.t. injection, 20 μg/5 μL",~ 11 g
same,duration of reversal of thermal hypersensitivity,[6]; spinal administration after surgery,~ 4 hours
same,effect on Na+ currents,[7],did not affect
ω-conotoxin MVIIA,duration of reduced thermal hypersensitivity and mechanical allodynia,[2]; in vivo,2 to 4 h
same,time of maximal effect,[2]; in vivo,2 h
CN1CC[C@]23c4c5ccc(O)c4O[C@H]2[C@@H](O)C=C[C@H]3[C@H]1C5 [morphine],conditioned place preference,[8],positive condition place preference
myr-tat-CBD3 (peptide),percent inhibition of CaV2.2-CRMP2 binding at 10 μM,[9],> 81%
